For data set [1], the system named is Mus musculus. As to the kind of experiment: Anticonvulsant activity in ip dosed albino mouse by MES seizure test. It is filed as functional. In a few lines: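 Mice dosed intraperitoneally and challenged by maximal electroshock (MES). Dose-effect data taken at the time of peak effect, given in hours.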
The nature of data set [2]: Neurotoxicity in ip dosed albino mouse by rotarod test. The settings on record: in vivo. It is filed as toxicity, organism-based. In a few lines: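 Mice dosed intraperitoneally and tested on the rotorod for neurologic toxicity. Dose-effect data taken at the time of peak effect, given in hours.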
Data set [3] is filed under the species Mus musculus. As to the kind of experiment: Protective index, ratio of TD50 for albino mouse by rotarod test to ED50 for albino mouse by MES seizure test. The format is functional. In a few lines:
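Protective index calculated as TD50/ED50. TD50 is from the mouse rotorod test and ED50 from the MES test, both after intraperitoneal dosing at the time of peak effect.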

Structures are written as SMILES.

Consider 7 compounds from ChEMBL document CHEMBL1144225, “Synthesis and anticonvulsant activities of N-benzyl (2R)-2-acetamido-3-oxysubstituted propionamide derivatives” (Bioorg Med Chem, 2008).

In the case of `CCCC(CCC)C(=O)[O-].[Na+]` [VALPROATE SODIUM], in the data set with Mus musculus [1], the ED50 stood at 270 mg/kg.
For `CC(=O)N[C@H](COC(C)C)C(=O)NCc1ccccc1`, it took a dose of 23 mg/kg to reach the 50% effect level in the data set on Mus musculus [1] (ED50). This compound also returned a TD50 in data set [2] of 77 mg/kg. The “Ratio TD50/ED50” value in the data set filed under Mus musculus [3] is 3.3.
As to `COCCOCCOC[C@@H](NC(C)=O)C(=O)NCc1ccccc1`, in the data set on Mus musculus [1], the ED50 is more than 300 mg/kg. In addition, the TD50 in data set [2] was more than 300 mg/kg.
The compound `CCC1(c2ccccc2)C(=O)NC(=O)NC1=O` [PHENOBARBITAL] yielded an ED50 with Mus musculus [1] of 22 mg/kg.
In the data set with Mus musculus [1], `CC(=O)N[C@H](COc1ccccc1)C(=O)NCc1ccccc1` had an ED50 of 100 mg/kg. The same compound had a TD50 in data set [2] of 30 mg/kg.
The compound `CC(=O)N[C@H](COC(C)(C)C)C(=O)NCc1ccccc1` returned an ED50 in the data set with Mus musculus [1] of 30 mg/kg. The TD50 in data set [2] was found to be 100 mg/kg.
As to `CCOC[C@@H](NC(C)=O)C(=O)NCc1ccccc1`, in the data set with Mus musculus [1], the 50% effect level (ED50) was put at a dose of 7.9 mg/kg. Also, in data set [2], the TD50 was determined as 44 mg/kg. Further, the “Ratio TD50/ED50” value in the data set filed under Mus musculus [3] was 5.6.
